B2AR ag: human beta-2 adrenergic receptor agonism by FAP. P07550. Am2.2-beta2AR cells, FAP receptor internalization, flow cytometry. response, % (concentration not given with the values). 340,000 tested, 0.43% active. AID 504454;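 active = response above a set limit, near 3 SD of response in nonfluorescent compounds, cut at about 42% in these data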
Target sequence (P07550 whole entry, looked up): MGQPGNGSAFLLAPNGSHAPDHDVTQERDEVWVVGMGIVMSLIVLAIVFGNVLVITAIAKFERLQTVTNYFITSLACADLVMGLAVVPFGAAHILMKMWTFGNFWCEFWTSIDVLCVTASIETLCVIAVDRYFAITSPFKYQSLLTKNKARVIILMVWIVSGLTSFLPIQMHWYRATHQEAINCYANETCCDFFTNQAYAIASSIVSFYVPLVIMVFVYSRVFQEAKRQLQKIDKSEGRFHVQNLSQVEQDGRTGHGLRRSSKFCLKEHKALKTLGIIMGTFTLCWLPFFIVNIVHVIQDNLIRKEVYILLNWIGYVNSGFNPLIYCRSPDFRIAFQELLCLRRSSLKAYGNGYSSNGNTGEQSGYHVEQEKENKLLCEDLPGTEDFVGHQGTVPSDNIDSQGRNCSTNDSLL
Dynein cargo inh: dynein cargo transport inhibition. 3617.4 mouse cells, GR-EGFP nuclear translocation imaging; test concentration mostly 20 µM; stimulated with dexamethasone, 1 µM; hits give low values. z-score, hits read low. 220,000 tested, 0.47% active. AID 1381;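 active = plate z-score of nuclear minus cytoplasmic receptor signal below a set negative limit, without overly bright fluorescence or cell loss, cut at about -3.5 in these data, passing the limit was not always enough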;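 note: z-score of nuclear minus cytoplasmic ring GR-EGFP intensity difference per well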
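Also added – dexamethasone, 1.0 µM final · Buffer or medium – tet-free, stripped-serum medium · Schedule – induction 48 h, compound 1 h, agonist 30 min · Detection – formaldehyde fixation, Hoechst nuclear stain, 10x automated fluorescence imaging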
MDM2 E3 inh: blocks human Mdm2 ubiquitin ligase activity; Q00987; cell-based MDM2 ubiquitination luciferase reporter, 2 h; 0 = plate control, 100 = twice control, blank-subtracted; signal enhancement, % at 5 µM; 210,000 tested, 0.11% active; AID 1230;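 active = signal enhancement of 30% or more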;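 note: luminescence tracks abundance of the self-degrading MDM2-luciferase fusion protein; higher signal means inhibition of MDM2 E3 ligase activity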
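Assay system: mammalian cells stably expressing self-ubiquitinating, self-degrading MDM2 E3–luciferase fusion. Quantity: 2000 cells in each well. Medium: DMEM culture medium. Compound dosing: single-point 5 µM. Timing: cell settling 4 h, compound treatment 2 h, both 37 °C. Technique: luciferase luminescence. Read-out basis: percent signal gain over controls, blank-subtracted. Benchmarks: plate controls and plate blanks.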
Mdm2 MdmX PPI: disrupts the human Mdm2-MdmX interaction; SaOS-2 split-luciferase Mdm2/MdmX complementation, luminescence; inhibition, % at 8 µM; 330,000 tested, 3% active;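 active = inhibition of at least 50% at 8 µM in the primary screen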
UPR CHOP act: apoptotic UPR (CHOP) activation; CHO-CHOP luciferase reporter, luminescence; percent of tunicamycin response over DMSO baseline; 330,000 tested, 0.34% active; activation, % at 10 µM; AID 449763;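 active = at 10 µM dose, activation of 40% or more, normalized to positive control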
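Dosing – one dose, 10 µM in 0.5% DMSO · System – CHO-CHOP cells, stable luciferase reporter of PERK-eIF2a-CHOP signalling · Input – 500 cells/well · Control set – tunicamycin 10 µg/mL final as positive, DMSO-only wells as negative · Timing – 6 h compound treatment, 37 °C · Measure – % activation vs tunicamycin · Technique – luminescence read with Steady-Glo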
UPR XBP1 act: adaptive UPR (XBP1) activation; CHO-XBP1 luciferase reporter, IRE1-XBP1 UPR activation, luminescence; percent of tunicamycin response, DMSO as zero; activation, % at 20 µM; 330,000 tested, 0.33% active; AID 463104;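 active = versus positive control, 20 µM dose yields 30% or more activation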
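Assay system: IRE1-XBP1 luciferase reporter CHO line. Input: 1000 cells/well. Buffer or medium: F12 with 10% serum. Doses: 20 µM, 1% DMSO. Times: overnight seeding at 37 °C, 6 h compound treatment at 37 °C. Technique: Steady-Glo luciferase glow luminescence, 10 min after reagent addition.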
Mdm2-MdmX conf: human Mdm2/MdmX binding inhibition, confirmed | AID 489028 | shares compounds with Mdm2 MdmX PPI | inhibition, % at 8 µM | luminescent assay | 10,000 tested, 55% active; in the data active = inhibition above about 40%
FLuc counter: inhibits full-length luciferase, flagging false Mdm2/MdmX hits; shares compounds with Mdm2 MdmX PPI; SaOS-2 full-length luciferase counterscreen, luminescence; inhibition, % at 8 µM; 6,200 tested, 77% active; AID 504607;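 active = mean inhibition at 8 µM reaching about 37%, which flags the compound as non-specific, limit read from the data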;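 note: p53-null SaOS-2 cells with luciferase driven by a doxycycline-inducible promoter; compound on cells about two nights before reading with doxycycline added after day one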
Hits are given with their value; 0 = inactive; - = not tested or not shown. In the library only some 3.7% were active in any assay of this set; here they are far more common.

SMILES | B2AR ag | Dynein cargo inh | MDM2 E3 inh | Mdm2 MdmX PPI | UPR CHOP act | UPR XBP1 act | Mdm2-MdmX conf | FLuc counter
CC(=O)Nc1ccc(-c2cc(-c3ccc(NC(C)=O)cc3)nc(-c3ccc(NC(C)=O)cc3)n2)cc1 | 0 | 0 | 0 | 0 | 0 | 0 | - | -
CCOC(=O)c1sc(NC(=O)c2cccc(S(=O)(=O)N3CCc4ccccc43)c2)c(C#N)c1C | 0 | 0 | - | 89 | 0 | 0 | 0 | -
CN(C(=O)c1cccc(NC(=O)Cc2ccc(NC(=O)C3CCN(C(=O)C4CC4)CC3)cc2)c1)C1CCCC1 | 0 | - | - | - | - | - | - | -
COc1ccccc1N1CCN(Cc2cc(Br)c(O)c3ncccc23)CC1 | 0 | 0 | 0 | 61 | 0 | 0 | 60 | 60
CCOc1ccc(NC(=O)CN(C)C(=O)c2cc(-c3ccc(OC)cc3)nc3ccccc23)cc1OCC | 0 | - | - | 71 | 0 | 0 | 46 | 75
CCOC(=O)c1nc(NNC(=O)c2ccc([N+](=O)[O-])cc2)sc1C | 0 | - | - | 58 | 0 | 0 | 46 | 0
CCOC(=O)/C(=C/C=C1\Sc2ccccc2N1CC)C(C)=O | 0 | 0 | 0 | 0 | 0 | 0 | - | -
CC(=O)c1c(C)[nH]c(C(=O)OCc2nnc(-c3ccc([N+](=O)[O-])cc3)o2)c1C | 0 | - | - | 53 | 0 | 0 | 0 | -
O=C(CN1C(=O)/C(=C/c2cccc(Br)c2)SC1=S)N1CCCC1 | 0 | 0 | 0 | 62 | 0 | 0 | 76 | 63
CC1CCN(C(=O)c2ccc(NC3=C(Cl)C(=O)N(Cc4ccccc4)C3=O)cc2)CC1 | 0 | - | - | 58 | 0 | 0 | 0 | -
Cc1ccc(C(=O)Nc2ccccc2N2CCCCC2)o1 | 0 | - | - | 0 | 0 | 0 | - | -
Cc1cnc(C(=O)N2CCN(c3ccc(C(F)(F)F)cn3)CC2)cn1 | 0 | 0 | 0 | 0 | 0 | 0 | - | -
O=S(=O)(N/N=C/c1cccnc1)c1ccc(Cl)c(Cl)c1 | 0 | 0 | 0 | 0 | 0 | 0 | - | -
CCCn1c2ccccc2c2nnc(SC(CC)C(=O)Nc3sc4c(c3C#N)CCCC4)nc21 (centres undefined) | 0 | 0 | 0 | 54 | 0 | 0 | 0 | -
O=C(COc1ccc(Br)cc1)Nc1ccc(N2CCOCC2)cc1N1CCOCC1 | 0 | - | - | 82.4 | 0 | 0 | 0 | -
Cc1ccc(N=Nc2ccc(O)c3ncccc23)cc1C | 0 | 0 | 0 | 78 | 0 | 0 | 88 | 0
C=CC(=O)Nc1ccc(N(C)c2ccnc(Nc3ccc(N4CCN(C)CC4)cc3)n2)cc1 | 0 | - | - | 92.5 | 0 | 0 | 62.6 | 0
CCOc1ccccc1OCCCC(=O)N(CC)CC(=O)Nc1c(F)cccc1F | 0 | - | - | 0 | 0 | 0 | - | -
O=C(CSc1nnc(COc2ccc(Cl)cc2)o1)NC1CC2CCC1C2 (centres undefined) | 0 | - | - | 0 | 0 | 0 | - | -
C#CCOCCOCCOCCNc1nc(N2CCN(C(=O)[C@H](CCCCN)n3cc(CN)nn3)CC2)nc(N2CCN(C(=O)[C@H](CCCN=C(N)N)n3cc(C(N)[C@H](C)CC)nn3)CC2)n1 (some centres undefined) | 0 | - | - | 0 | 0 | 0 | - | -
CN(C(=O)OC(C)(C)C)c1ccc(-c2nc3ccccc3s2)cc1 | 0 | - | - | 88 | 0 | 0 | 90 | 0
CC(C)(C)OC(=O)N1CCC(C(=O)Nc2ccc3c(c2)CCC3)CC1 | 0 | - | - | 0 | 0 | 0 | - | -
C[C@H]1[C@H](C)CC[C@]2(C)CC[C@]3(C)C(=CC[C@@H]4[C@@]5(C)CC[C@@H](O)[C@](C)(C(=O)O)[C@@H]5CC[C@]43C)[C@H]12 | - | 0 | 0 | - | - | - | - | -
COc1ccc(-c2cc(C(=O)Nc3cccc(S(=O)(=O)NCc4ccco4)c3)c3ccccc3n2)cc1OC | 0 | 0 | 0 | 54.0 | 0 | 0 | 65.8 | 64.1
COCCNC(=O)c1c(N)n(-c2ccccc2)c2nc3ccccc3nc12 | 0 | 0 | 0 | 0 | 0 | 0 | - | -
SMILES | B2AR ag | Dynein cargo inh | MDM2 E3 inh | Mdm2 MdmX PPI | UPR CHOP act | UPR XBP1 act | Mdm2-MdmX conf | FLuc counter
COc1ccc(N/N=C/c2c(C(=O)O)ccc3ccccc23)cc1 | 0 | 0 | - | 86 | 0 | 0 | 90 | 0
CC1CCCC(NC(=O)CSc2ccc(F)cc2)C1C (centres undefined) | 0 | 0 | 0 | 0 | 0 | 0 | - | -
CCCCC(=O)NC(c1ccc(N(CC)CC)cc1)c1ccc2cccnc2c1O (centres undefined) | 0 | - | - | 83 | 0 | 0 | 86 | 0
O=C(NC1CCN(C(=O)Nc2ccccc2Cl)CC1)c1cccc(F)c1 | 0 | - | - | 0 | 0 | 0 | - | -
COc1ccccc1C(=O)Nc1ccnn1C1CCN(C(=O)c2ccoc2C)CC1 | 0 | - | - | 0 | 0 | 0 | - | -
Cc1nn(CC(=O)Nc2ccc3c(c2)oc2ccccc23)c(=O)c2ccccc12 | 0 | 0 | 0 | 77 | 0 | 0 | 0 | -
O=[N+]([O-])/C=C/c1c(OCc2ccccc2)ccc2ccccc12 | 89 | 0 | 0 | 95 | 0 | 0 | 100 | 50
C(=N\Nc1nc(Nc2ccccc2)nc(Nc2ccccc2)n1)/c1cccnc1 | 0 | 0 | 0 | 72 | 0 | 0 | 51 | 81
COc1ccccc1/C=C/C(=O)c1cc(Br)ccc1OC(=O)c1ccco1 | 0 | -5.3 | - | 55 | 0 | 0 | 0 | -
CCOC(=O)N1CCN(C(=O)CCN2C(=O)/C(=C\c3cccc(OC)c3)SC2=S)CC1 | 0 | - | - | 60 | 0 | 0 | 0 | 46
CC(C)Oc1ccc(CNS(=O)(=O)c2csc(C(N)=O)c2)cc1 | 0 | - | - | 0 | 0 | 0 | - | -
Nc1ccc(C(=O)N2CCN(S(=O)(=O)c3ccc(Br)cc3)CC2)cc1[N+](=O)[O-] | 0 | - | - | 0 | 0 | 0 | - | -
COc1ccc(Nc2nc(N)nc(CN3CCOCC3)n2)cc1 | 0 | 0 | 0 | 0 | 0 | 0 | - | -
CC1=CC(C)(C)n2c(O)c(C3=NC(=S)NC3=O)c3cc(OC(=O)c4cccc5ccccc45)cc1c32 | 0 | 0 | 0 | 77.1 | 0 | 0 | 0 | -
O=C(/C=C/C(=O)NCc1cccs1)NCc1cccs1 | 0 | 0 | 0 | 62 | 0 | 0 | 0 | -
COC(=O)c1ccc(C2c3[nH]c4ccccc4c3C[C@H]3C(=O)N(C)CC(=O)N23)cc1 (some centres undefined) | 0 | - | - | 0 | 0 | 0 | - | -
O=C(COC(=O)c1cccc(Br)c1)NCC1CCCO1 (centres undefined) | 0 | - | - | 0 | 0 | 0 | - | -
C=CCc1cccc(/C=N/NC(=O)CCC(=O)Nc2ccc(F)cc2)c1O | 0 | 0 | 0 | 71 | 0 | 0 | 64 | 0
CC[C@@]1(O)C(=O)OCc2c1cc1n(c2=O)Cc2cc3c(CN(C)C)c(O)ccc3nc2-1 | 0 | - | - | 87.8 | 0 | 0 | 87.9 | 52.0
CCC(C)NS(=O)(=O)c1ccc(NC(=O)C(Sc2ccccc2)c2ccccc2)cc1 (centres undefined) | 0 | 0 | 0 | 56 | 0 | 0 | 44 | 70
COC(=O)[C@@]12CCCCN1[C@H](c1ccc(-c3ccc(C(C)=O)cc3)cc1)[C@@H]1C(=O)N(C)C(=O)[C@@H]12 | 0 | - | - | 0 | 0 | 0 | - | -
